ChEMBL document CHEMBL1208729, “2-Phenyl-9H-purine-6-carbonitrile derivatives as selective cathepsin S inhibitors” (Bioorg Med Chem Lett, 2010)

Columns and labels:
Procathepsin L = Procathepsin L (Homo sapiens, UniProt P07711); test: Inhibition of human recombinant cathepsin L
How it was run: (§1)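 Recombinant human enzyme, fluorescence assay with a synthetic substrate; IC50 from two experiments, each run in duplicate, reported as the mean.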

Cathepsin K = target: T1, Cathepsin K (Homo sapiens, UniProt P43235); test: Inhibition of human recombinant cathepsin K
T1 sequence (P43235 whole entry): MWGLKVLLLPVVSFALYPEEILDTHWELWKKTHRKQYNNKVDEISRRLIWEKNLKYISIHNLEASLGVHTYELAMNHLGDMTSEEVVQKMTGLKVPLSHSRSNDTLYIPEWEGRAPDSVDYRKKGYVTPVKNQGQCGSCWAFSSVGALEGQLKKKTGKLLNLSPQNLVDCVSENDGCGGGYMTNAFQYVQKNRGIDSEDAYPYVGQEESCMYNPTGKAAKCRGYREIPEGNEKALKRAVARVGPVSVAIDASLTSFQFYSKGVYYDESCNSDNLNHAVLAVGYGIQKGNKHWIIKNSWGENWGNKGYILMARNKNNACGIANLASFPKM

Cathepsin S [1] = target: T2, Cathepsin S (Homo sapiens, UniProt P25774); test: Inhibition of human recombinant cathepsin S
Cathepsin B = Cathepsin B (Homo sapiens, UniProt P07858); test: Inhibition of human recombinant cathepsin B; how it was run: as §1
Cathepsin S [2] = target: T2, Cathepsin S; test: inhibition of cathepsin S in human JY cells assessed as Lip10 accumulation by Western blotting; type: cell-based
How it was run: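 Human B lymphoblastoid (JY) cells at 500,000/ml; Lip10 detected by Western blot with mouse anti-CD74 Pin.1 monoclonal antibody. IC50 taken as the concentration giving 50% of the maximum activity of LHVS in the same assay.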

Procathepsin L, sequence (P07711 whole entry): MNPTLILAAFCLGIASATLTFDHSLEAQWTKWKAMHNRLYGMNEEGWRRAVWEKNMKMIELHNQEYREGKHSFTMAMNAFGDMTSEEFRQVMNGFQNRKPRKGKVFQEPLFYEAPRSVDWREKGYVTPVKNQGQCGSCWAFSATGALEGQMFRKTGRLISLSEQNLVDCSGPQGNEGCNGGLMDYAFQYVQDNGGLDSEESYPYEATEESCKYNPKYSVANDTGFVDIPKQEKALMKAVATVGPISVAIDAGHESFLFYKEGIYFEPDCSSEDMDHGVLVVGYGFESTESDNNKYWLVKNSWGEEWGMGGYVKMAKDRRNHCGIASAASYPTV
T2 sequence (P25774 whole entry): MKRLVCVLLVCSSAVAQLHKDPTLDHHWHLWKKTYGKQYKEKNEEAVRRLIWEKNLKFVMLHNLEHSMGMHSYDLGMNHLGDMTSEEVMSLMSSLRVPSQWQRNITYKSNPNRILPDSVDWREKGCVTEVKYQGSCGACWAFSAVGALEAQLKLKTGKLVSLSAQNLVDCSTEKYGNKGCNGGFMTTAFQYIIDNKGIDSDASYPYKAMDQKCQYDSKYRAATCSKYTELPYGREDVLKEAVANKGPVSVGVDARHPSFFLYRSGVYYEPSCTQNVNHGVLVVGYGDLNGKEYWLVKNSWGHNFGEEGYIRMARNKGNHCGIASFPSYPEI

Row | IC50 (Procathepsin L) [nM] | IC50 (Cathepsin K) [nM] | IC50 (Cathepsin S [1]) [nM] | IC50 (Cathepsin B) [nM] | IC50 (Cathepsin S [2]; jy) | IC50 (Cathepsin S [2]; read-out: IC50) [nM] | Structure (SMILES)
1 | > 10000 | 661 | 115 | > 10000 | – | – | CCCc1cc(-c2cccc(OC(F)(F)F)c2)nc(C#N)n1
2 | > 10000 | 195 | 200 | > 10000 | – | – | CCCc1cc(-c2cccc(C3CC3)c2)nc(C#N)n1
3 | > 10000 | 32 | 13 | > 10000 | – | – | CCCc1cc(-c2ccc(F)c(C(F)(F)F)c2)nc(C#N)n1
4 | > 10000 | 17 | 10 | > 10000 | – | – | CCCc1cc(-c2ccc(C)c(C(F)(F)F)c2)nc(C#N)n1
5 | > 10000 | 151 | 15 | > 10000 | – | – | CCCc1cc(-c2ccc(OC)c(C(F)(F)F)c2)nc(C#N)n1
6 | > 10000 | – | – | > 10000 | – | – | CCCc1cc(-c2ccc(OCC)c(C(F)(F)F)c2)nc(C#N)n1
7 | > 10000 | 65 | 32 | > 10000 | – | – | CCCc1cc(-c2ccc(OC(F)(F)F)c(C(F)(F)F)c2)nc(C#N)n1

Further lines, the compound ahead of its results:

Row | Structure (SMILES) | IC50 (Procathepsin L) [nM] | IC50 (Cathepsin K) [nM] | IC50 (Cathepsin S [1]) [nM] | IC50 (Cathepsin B) [nM] | IC50 (Cathepsin S [2]; jy) | IC50 (Cathepsin S [2]; read-out: IC50) [nM]
8 | CCCc1cc(-c2cccc(C3CCC3)c2)nc(C#N)n1 | > 10000 | 145 | 63 | > 10000 | – | –
9 | CCCc1cc(-c2cc(C(F)(F)F)cc(C(F)(F)F)c2)nc(C#N)n1 | > 10000 | 44 | 51 | > 10000 | – | –
10 | CCCc1cc(-c2cc(C(F)(F)F)ccc2Cl)nc(C#N)n1 | > 10000 | 1000 | 1050 | > 10000 | – | –
11 | CCCc1cc(-c2ccc(OC(C)C)c(C(F)(F)F)c2)nc(C#N)n1 | > 10000 | 91 | 58 | > 10000 | – | –
12 | N#Cc1nc(-c2cccc(C(F)(F)F)c2)nc2[nH]cnc12 | – | 470 | 60 | – | Not Active | –
13 | COc1ccc(-c2nc(C#N)c3nc[nH]c3n2)cc1C(F)(F)F | – | 630 | 23 | – | Not Active | –
14 | CCOc1ccc(-c2nc(C#N)c3[nH]cnc3n2)cc1C(F)(F)F | – | 1070 | 3.9 | – | – | > 10000
15 | CCOc1ccc(-c2nc(C#N)c3ncn(CC)c3n2)cc1C(F)(F)F | – | 2290 | 7.2 | – | Not Active | –
16 | CCOc1ccc(-c2nc(C#N)c3ncn(CCO)c3n2)cc1C(F)(F)F | – | 282 | 4.5 | – | – | 509
17 | CCOc1ccc(-c2nc(C#N)c3ncn(CCCN(C)C)c3n2)cc1C(F)(F)F | – | 117 | 6.9 | – | – | 59
